According to ChEMBL document CHEMBL1157843, “Synthesis and anticonvulsant activity of a new 6-alkoxy-[1,2,4]triazolo[4,3-b]pyridazine” (Eur J Med Chem, 2010):
Calls of active or inactive are those of the source. No cut-off for these calls is given here.

Key:
Mus musculus [1] = experiment: Anticonvulsant in ip dosed mouse assessed as protection against maximum electric stimulus-induced seizures; format: functional
Method in brief: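 Phase-II quantitation in KunMing mice (18–25 g), vehicle polyethylene glycol-400. Groups of 10 received a range of i.p. doses until at least three points fell within 10–90% MES protection or minimal rotarod neurotoxicity. ED50, TD50 and 95% confidence intervals computed from regression by an NINDS program. PI = TD50/ED50.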

[2] = Neurotoxicity against ip dosed mouse by rotarod ataxia test; format: toxicity, organism-based; conditions: in vivo
Mus musculus [3] = experiment: Protective index, ratio of TD50 for ip dosed mouse to ED50 for maximum electric stimulus-induced seizure in ip dosed mouse; format: functional
Mus musculus [4] = experiment: Anticonvulsant in mouse assessed as protection against maximum electric stimulus-induced seizures at 100 mg/kg, ip after 4 hrs; format: functional, organism-based; design: dose 100 mg/kg
Method in brief: (§1)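 Phase-I qualitative MES screen following NIH ADD protocol. KunMing mice (18–25 g), three per dose, test agent in polyethylene glycol-400 i.p. at 30, 100 or 300 mg/kg. Protection assessed 0.5 h and 4 h after dosing; scored as animals protected/animals tested.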

Mus musculus [5] = experiment: Anticonvulsant in mouse assessed as protection against maximum electric stimulus-induced seizures at 100 mg/kg, ip after 0.5 hrs; format: functional, organism-based; design: dose 100 mg/kg; method in brief: as §1
Mus musculus [6] = experiment: Neurotoxicity against mouse at 100 mg/kg, ip after 0.5 hrs by rotarod ataxia test; format: toxicity, organism-based; design: dose 100 mg/kg, route intraperitoneal; conditions: in vivo
Method in brief: (§2)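 Phase-I rotarod ataxia screen per NIH ADD protocol. KunMing mice (18–25 g), three per dose, test agent in polyethylene glycol-400 i.p. at 30, 100 or 300 mg/kg. Neurological deficit read 30 min and 4 h after dosing; scored as animals showing toxicity/animals tested.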

Mus musculus [7] = experiment: Neurotoxicity against mouse at 100 mg/kg, ip after 4 hrs by rotarod ataxia test; format: toxicity, organism-based; design: dose 100 mg/kg, route intraperitoneal; conditions: in vivo; method in brief: as §2
Mus musculus [8] = experiment: Anticonvulsant activity in mouse assessed as inhibition of isoniazid-induced clonic seizure at 50 mg/kg, ip administered 30 mins prior to isoniazid challenge measured after 0.5 hrs; format: functional; conditions: route intraperitoneal
Method in brief: (§3)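 KunMing mice, 18–25 g, groups of 10; test agent in polyethylene glycol-400 given i.p. 30 min before convulsant. PTZ 85 mg/kg s.c., 3-MP 40 mg/kg s.c., isoniazid 250 mg/kg i.p.; doses chosen to induce seizures in at least 97% of animals. Individual cages, 30 min observation; clonic seizures, tonic seizures and lethality recorded.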

Mus musculus [9] = experiment: Anticonvulsant activity in mouse assessed as inhibition of PTZ-induced clonic seizure at 50 mg/kg, ip administered 30 mins prior to PTZ challenge measured after 0.5 hrs; format: functional; conditions: route intraperitoneal; method in brief: as §3
Mus musculus [10] = experiment: Anticonvulsant activity in mouse assessed as inhibition of PTZ-induced tonic seizure at 50 mg/kg, ip administered 30 mins prior to PTZ challenge measured after 0.5 hrs; format: functional; conditions: route intraperitoneal; method in brief: as §3
Mus musculus [11] = species on record: Mus musculus; experiment: Sedative-hypnotic activity in mouse assessed as reduction in righting reflex; format: organism-based; conditions: in vivo
Method in brief: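 Phase-III work in KunMing mice: behaviour observed at intervals up to 24 h after i.p. TD50, 2TD50 and 4TD50 doses. […] Ratio taken as HD50 divided by i.p. MES ED50.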

Mus musculus [12] = species on record: Mus musculus; experiment: Ratio of HD50 for hypnotic activity to EC50 for inhibition of maximum electric stimulus-induced seizure in mouse; format: functional
Mus musculus [13] = experiment: Neurotoxicity against mouse at 30 mg/kg, ip after 4 hrs by rotarod ataxia test; format: toxicity, organism-based; design: dose 30 mg/kg, route intraperitoneal; conditions: in vivo; method in brief: as §2
Mus musculus [14] = experiment: Anticonvulsant activity in mouse assessed as reduction of isoniazid-induced lethality at 50 mg/kg, ip administered 30 mins prior to isoniazid challenge measured after 0.5 hrs; format: functional; design: scale not given: the % may be the effect or the level left; conditions: route intraperitoneal
Mus musculus [15] = experiment: Anticonvulsant activity in mouse assessed as inhibition of thiosemicarbazide-induced tonic seizure at 50 mg/kg, ip administered 30 mins prior to thiosemicarbazide challenge measured after 2.5 hrs; format: functional; conditions: route intraperitoneal
Method in brief: (§4)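 KunMing mice (18–25 g), groups of 10, pretreated i.p. with test agent in polyethylene glycol-400 30 min before thiosemicarbazide 50 mg/kg i.p. Animals kept in individual cages and watched for 2 h 30 min, noting clonic seizures, tonic seizures and lethality.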

Mus musculus [16] = experiment: Anticonvulsant activity in mouse assessed as reduction of thiosemicarbazide-induced lethality at 50 mg/kg, ip administered 30 mins prior to thiosemicarbazide challenge measured after 2.5 hrs; format: functional; design: scale not given: the % may be the effect or the level left; conditions: route intraperitoneal
Mus musculus [17] = experiment: Anticonvulsant activity in mouse assessed as inhibition of isoniazid-induced tonic seizure at 50 mg/kg, ip administered 30 mins prior to isoniazid challenge measured after 0.5 hrs; format: functional; conditions: route intraperitoneal; method in brief: as §3
Mus musculus [18] = experiment: Anticonvulsant activity in mouse assessed as inhibition of 3-mercaptopropionic acid-induced tonic seizure at 50 mg/kg, ip administered 30 mins prior to 3-mercaptopropionic acid challenge measured after 0.5 hrs; format: functional; conditions: route intraperitoneal; method in brief: as §3
Mus musculus [19] = experiment: Anticonvulsant in po dosed mouse assessed as protection against maximum electric stimulus-induced seizures; format: functional
Method in brief: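 Oral version of the phase-II protocol in KunMing mice (18–25 g). Groups of 10 dosed p.o. over a range giving at least three points between 10–90% MES protection or rotarod minimal neurotoxicity. Testing at 2 h time to peak effect. ED50 and TD50 with 95% confidence intervals from regression. PI = TD50/ED50.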

[20] = Neurotoxicity against po dosed mouse by rotarod ataxia test; format: toxicity, organism-based; conditions: in vivo
Mus musculus [21] = experiment: Protective index, ratio of TD50 for po dosed mouse to ED50 for maximum electric stimulus-induced seizure in po dosed mouse; format: functional
Mus musculus [22] = experiment: Anticonvulsant activity in mouse assessed as inhibition of 3-mercaptopropionic acid-induced clonic seizure at 50 mg/kg, ip administered 30 mins prior to 3-mercaptopropionic acid challenge measured after 0.5 hrs; format: functional; conditions: route intraperitoneal; method in brief: as §3
Mus musculus [23] = experiment: Anticonvulsant in mouse assessed as protection against maximum electric stimulus-induced seizures at 30 mg/kg, ip after 0.5 hrs; format: functional, organism-based; design: dose 30 mg/kg; method in brief: as §1
Mus musculus [24] = experiment: Neurotoxicity against mouse at 30 mg/kg, ip after 0.5 hrs by rotarod ataxia test; format: toxicity, organism-based; design: dose 30 mg/kg, route intraperitoneal; conditions: in vivo; method in brief: as §2
Mus musculus [25] = experiment: Anticonvulsant activity in mouse assessed as reduction of PTZ-induced lethality at 50 mg/kg, ip administered 30 mins prior to PTZ challenge measured after 0.5 hrs; format: functional; design: scale not given: the % may be the effect or the level left; conditions: route intraperitoneal
Mus musculus [26] = experiment: Anticonvulsant activity in mouse assessed as reduction of 3-mercaptopropionic acid-induced lethality at 50 mg/kg, ip administered 30 mins prior to 3-mercaptopropionic acid challenge measured after 0.5 hrs; format: functional; design: scale not given: the % may be the effect or the level left; conditions: route intraperitoneal
Mus musculus [27] = experiment: Anticonvulsant activity in mouse assessed as inhibition of thiosemicarbazide-induced clonic seizure at 50 mg/kg, ip administered 30 mins prior to thiosemicarbazide challenge measured after 2.5 hrs; format: functional; conditions: route intraperitoneal; method in brief: as §4
Mus musculus [28] = experiment: Anticonvulsant in mouse assessed as protection against maximum electric stimulus-induced seizures at 30 mg/kg, ip after 4 hrs; format: functional, organism-based; design: dose 30 mg/kg; method in brief: as §1

Compound	ED50 (Mus musculus [1])	TD50 [2]	PI (Mus musculus [3])	Activity (Mus musculus [4])	Activity (Mus musculus [6])	Activity (Mus musculus [7])	Activity (Mus musculus [13])	Activity (Mus musculus [24])	also measured
CCC1(c2ccccc2)C(=O)NC(=O)NC1=O [PHENOBARBITAL]	21.8 mg/kg								
Clc1ccccc1Oc1ccc2nncn2n1	47.3 mg/kg	190 mg/kg	4	inactive	Non-toxic	Non-toxic			Activity (Mus musculus [5]): Active
Clc1ccc(Oc2ccc3nncn3n2)c(Cl)c1	17.3 mg/kg	380 mg/kg	22				Non-toxic	Non-toxic	inhibition in vivo at 50 mg/kg (Mus musculus [8]): 90%; inhibition in vivo at 50 mg/kg (Mus musculus [9]): 100%; inhibition in vivo at 50 mg/kg (Mus musculus [10]): 10%; HD50 (Mus musculus [11]): 746.6 mg/kg; Ratio (Mus musculus [12]): 43.2; Activity (Mus musculus [14]): 0%; inhibition in vivo at 50 mg/kg (Mus musculus [15]): 0%; Activity (Mus musculus [16]): 40%; inhibition in vivo at 50 mg/kg (Mus musculus [17]): 0%; inhibition in vivo at 50 mg/kg (Mus musculus [18]): 0%; ED50 (Mus musculus [19]): 45.6 mg/kg; TD50 [20]: 546 mg/kg; PI (Mus musculus [21]): 12; inhibition in vivo at 50 mg/kg (Mus musculus [22]): 80%; Activity (Mus musculus [23]): Active; Activity (Mus musculus [25]): 0%; Activity (Mus musculus [26]): 40%; inhibition in vivo at 50 mg/kg (Mus musculus [27]): 90%
O=c1ccc(Oc2ccccc2)n[nH]1	110 mg/kg	274 mg/kg	2.5	inactive		Non-toxic			
CCCCCCCCCCOc1ccc2nncn2n1	> 100 mg/kg			inactive	Toxic	Non-toxic			
Brc1ccc(Oc2ccc3nncn3n2)cc1	49.1 mg/kg	329 mg/kg	6.7	inactive	Non-toxic	Non-toxic			Activity (Mus musculus [5]): Active
Clc1ccc(Oc2ccc3nncn3n2)cc1	36.7 mg/kg	394 mg/kg	10.7				Non-toxic	Non-toxic	
CCCCCCCCCOc1ccc2nncn2n1	> 100 mg/kg			inactive	Toxic	Non-toxic			
CCCCCOc1ccc2nncn2n1	39.4 mg/kg	70.4 mg/kg	1.79				Non-toxic	Toxic	Activity (Mus musculus [28]): inactive
COc1ccc(Oc2ccc3nncn3n2)cc1	> 100 mg/kg			inactive	Non-toxic	Non-toxic			
CCCCCCOc1ccc2nncn2n1	32.9 mg/kg	60.8 mg/kg	1.8				Non-toxic	Toxic	Activity (Mus musculus [28]): inactive
Fc1ccc(Oc2ccc3nncn3n2)cc1	38 mg/kg	317 mg/kg	8.3				Non-toxic	Non-toxic	Activity (Mus musculus [28]): inactive
Cc1ccc(Oc2ccc3nncn3n2)cc1	> 100 mg/kg			inactive	Non-toxic	Non-toxic			
NC(=O)N1c2ccccc2C=Cc2ccccc21 [CARBAMAZEPINE]	8.8 mg/kg								inhibition in vivo at 50 mg/kg (Mus musculus [8]): 40%; inhibition in vivo at 50 mg/kg (Mus musculus [9]): 100%; inhibition in vivo at 50 mg/kg (Mus musculus [10]): 0%; HD50 (Mus musculus [11]): 172 mg/kg; Activity (Mus musculus [14]): 0%; inhibition in vivo at 50 mg/kg (Mus musculus [15]): 0%; Activity (Mus musculus [16]): 0%; inhibition in vivo at 50 mg/kg (Mus musculus [17]): 0%; inhibition in vivo at 50 mg/kg (Mus musculus [18]): 0%; inhibition in vivo at 50 mg/kg (Mus musculus [22]): 80%; Activity (Mus musculus [25]): 0%; Activity (Mus musculus [26]): 10%; inhibition in vivo at 50 mg/kg (Mus musculus [27]): 90%
COc1ccccc1Oc1ccc2nncn2n1	> 100 mg/kg			inactive	Non-toxic	Non-toxic			
CCCCCCCCOc1ccc2nncn2n1	> 100 mg/kg				Toxic	Non-toxic			Activity (Mus musculus [28]): inactive
Cc1cccc(Oc2ccc3nncn3n2)c1	> 100 mg/kg			inactive	Non-toxic	Non-toxic			
CCCCOc1ccc2nncn2n1	> 100 mg/kg			inactive	Toxic	Non-toxic			
CCCCCCCOc1ccc2nncn2n1	42.4 mg/kg	73 mg/kg	1.7				Non-toxic	Toxic	Activity (Mus musculus [28]): inactive
Cc1ccccc1Oc1ccc2nncn2n1	54.8 mg/kg	220 mg/kg	4.01	inactive	Non-toxic	Non-toxic			Activity (Mus musculus [5]): Active
Clc1cccc(Oc2ccc3nncn3n2)c1	39.4 mg/kg	228 mg/kg	5.8				Non-toxic	Non-toxic	
